Experiments:
[1] = target: Serine/threonine-protein kinase TNNI3K (Homo sapiens) (UniProt Q59H18); test: Inhibition of TNNI3K at 3 uM
[2] = target: Macrophage-stimulating protein receptor (Homo sapiens) (UniProt Q04912); test: Inhibition of MST1R at 3 uM
[3] = target: Histamine H2 receptor (Homo sapiens) (UniProt P25021); test: Inhibition of human histamine H2 receptor at 3 uM
Method in brief: (§1)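 Counter-screen binding/enzyme panel at single 3 μM, n=2; results as percent inhibition. Species per target as listed (rat NMDA, GABAA sites; human receptors, transporters; rabbit ACE).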

[4] = target: Calcium/calmodulin-dependent protein kinase type II subunit gamma (Homo sapiens) (UniProt Q13555); test: Inhibition of CAMK2G at 3 uM
[5] = target: Serine/threonine-protein kinase MARK1 (Homo sapiens) (UniProt Q9P0L2); test: Inhibition of MARK1 at 3 uM
[6] = target: Adenosine receptor A3 (Homo sapiens) (UniProt P0DMS8); test: Inhibition of human adenosine A3 receptor at 3 uM; method in brief: as §1
[7] = target: Serine/threonine-protein kinase PAK 5 (Homo sapiens) (UniProt Q9P286); test: Inhibition of PAK7/PAK5 at 3 uM
[8] = target: Tyrosine-protein kinase HCK (Homo sapiens) (UniProt P08631); test: Inhibition of HCK at 3 uM
[9] = target: Tyrosine-protein kinase receptor Tie-1 (Homo sapiens) (UniProt P35590); test: Inhibition of TIE1 at 3 uM
[10] = system: Tyrosine-protein kinase ABL1 (Homo sapiens), P00519 [F317I]; test: Inhibition of ABL1 F317I mutant at 3 uM
[11] = target: Focal adhesion kinase 1 (Homo sapiens) (UniProt Q05397); test: Inhibition of PTK2 at 3 uM
[12] = target: Serine/threonine-protein kinase 4 (Homo sapiens) (UniProt Q13043); test: Inhibition of MST1 at 3 uM
[13] = target: Wee1-like protein kinase 2 (Homo sapiens) (UniProt P0C1S8); test: Inhibition of WEE2 at 3 uM
[14] = target: Cyclin-dependent kinase 5 (Homo sapiens) (UniProt Q00535); test: Inhibition of CDK5 at 3 uM
[15] = target: Cyclin-dependent kinase 2 (Homo sapiens) (UniProt P24941); test: Inhibition of CDK2 at 3 uM
[16] = target: Serine/threonine-protein kinase Nek6 (Homo sapiens) (UniProt Q9HC98); test: Inhibition of NEK6 at 3 uM
[17] = target: Delta-type opioid receptor (Homo sapiens) (UniProt P41143); test: Inhibition of human delta opioid receptor at 3 uM; method in brief: as §1
[18] = target: Non-receptor tyrosine-protein kinase TNK1 (Homo sapiens) (UniProt Q13470); test: Inhibition of TNK1 at 3 uM
[19] = target: Tyrosine-protein kinase receptor TYRO3 (Homo sapiens) (UniProt Q06418); test: Inhibition of TYRO3 at 3 uM
[20] = target: Mitogen-activated protein kinase kinase kinase 7 (TAK1) (Homo sapiens) (UniProt O43318); test: Inhibition of TAK1 at 3 uM
[21] = target: Calcium/calmodulin-dependent protein kinase type II subunit beta (Homo sapiens) (UniProt Q13554); test: Inhibition of CAMK2B at 3 uM
[22] = target: Serine/threonine-protein kinase PLK3 (Homo sapiens) (UniProt Q9H4B4); test: Inhibition of PLK3 at 3 uM
[23] = target: Interleukin-1 receptor-associated kinase 3 (Homo sapiens) (UniProt Q9Y616); test: Inhibition of IRAK3 at 3 uM
[24] = target: Dual specificity tyrosine-phosphorylation-regulated kinase 1B (Homo sapiens) (UniProt Q9Y463); test: Inhibition of DYRK1B at 3 uM
[25] = target: Serine/threonine-protein kinase Nek9 (Homo sapiens) (UniProt Q8TD19); test: Inhibition of NEK9 at 3 uM
[26] = target: Serine/threonine-protein kinase tousled-like 1 (Homo sapiens) (UniProt Q9UKI8); test: Inhibition of TLK1 at 3 uM
[27] = target: Mitogen-activated protein kinase kinase kinase 20 (Homo sapiens) (UniProt Q9NYL2); test: Inhibition of ZAK at 3 uM
[28] = target: Cyclin-dependent kinase-like 2 (Homo sapiens) (UniProt Q92772); test: Inhibition of CDKL2 at 3 uM
[29] = target: Dual specificity mitogen-activated protein kinase kinase 2 (Homo sapiens) (UniProt P36507); test: Inhibition of MEK2 at 3 uM
[30] = target: Casein kinase I isoform gamma-3 (Homo sapiens) (UniProt Q9Y6M4); test: Inhibition of CSNK1G3 at 3 uM
[31] = target: Serine/threonine-protein kinase RIO2 (Homo sapiens) (UniProt Q9BVS4); test: Inhibition of RIOK2 at 3 uM
[32] = target: Serine/threonine-protein kinase TAO3 (Homo sapiens) (UniProt Q9H2K8); test: Inhibition of TAOK3 at 3 uM
[33] = target: Calcium/calmodulin-dependent protein kinase kinase 1 (Homo sapiens) (UniProt Q8N5S9); test: Inhibition of CAMKK1 at 3 uM
[34] = target: Cyclin-dependent kinase 11B (Homo sapiens) (UniProt P21127); test: Inhibition of CDC2L1 at 3 uM
[35] = target: Serine/threonine-protein kinase 38-like (Homo sapiens) (UniProt Q9Y2H1); test: Inhibition of NDR2 at 3 uM
[36] = target: Receptor-interacting serine/threonine-protein kinase 2 (Homo sapiens) (UniProt O43353); test: Inhibition of RIPK2 at 3 uM
[37] = target: Proto-oncogene tyrosine-protein kinase Src (Homo sapiens) (UniProt P12931); test: Inhibition of SRC at 3 uM
[38] = target: Protein kinase C delta type (Homo sapiens) (UniProt Q05655); test: Inhibition of PRKCD at 3 uM
[39] = target: Tyrosine-protein kinase Fyn (Homo sapiens) (UniProt P06241); test: Inhibition of FYN at 3 uM
Method in brief: (§2)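 Single-concentration kinase panel scoring: each value is the percentage of enzyme activity remaining relative to a DMSO-only control. An activity statistically indistinct from DMSO control was scored "no hit".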

[40] = target: Glycogen synthase kinase-3 beta (Homo sapiens) (UniProt P49841); test: Inhibition of GSK3B at 3 uM
[41] = target: Alpha-1A adrenergic receptor (Rattus norvegicus) (UniProt P43140); test: Inhibition of rat adrenergic alpha1A receptor at 3 uM
[42] = target: Death-associated protein kinase 1 (Homo sapiens) (UniProt P53355); test: Inhibition of DAPK1 at 3 uM
[43] = target: Epidermal growth factor receptor (Homo sapiens) (UniProt P00533); test: Inhibition of EGFR at 3 uM; method in brief: as §2
[44] = target: Glutamate NMDA receptor (Rattus norvegicus) (UniProt P35439+Q00959+Q00960+Q00961+Q62645+Q8VHN2+Q9R1M7); test: Displacement of glycine from rat NMDA receptor at 3 uM; type: protein-complex assay; method in brief: as §1

Macrophage-stimulating protein receptor (Homo sapiens), sequence (Q04912 25-304 limits assumed): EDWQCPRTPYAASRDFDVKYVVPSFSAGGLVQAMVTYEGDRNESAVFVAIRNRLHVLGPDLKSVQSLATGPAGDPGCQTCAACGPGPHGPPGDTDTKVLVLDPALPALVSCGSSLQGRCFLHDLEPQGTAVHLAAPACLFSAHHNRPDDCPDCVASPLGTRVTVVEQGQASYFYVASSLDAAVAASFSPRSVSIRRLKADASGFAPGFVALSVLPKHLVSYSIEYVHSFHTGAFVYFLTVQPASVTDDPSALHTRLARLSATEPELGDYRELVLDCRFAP
Macrophage-stimulating protein receptor (Homo sapiens), sequence (Q04912 310-1400 limits assumed): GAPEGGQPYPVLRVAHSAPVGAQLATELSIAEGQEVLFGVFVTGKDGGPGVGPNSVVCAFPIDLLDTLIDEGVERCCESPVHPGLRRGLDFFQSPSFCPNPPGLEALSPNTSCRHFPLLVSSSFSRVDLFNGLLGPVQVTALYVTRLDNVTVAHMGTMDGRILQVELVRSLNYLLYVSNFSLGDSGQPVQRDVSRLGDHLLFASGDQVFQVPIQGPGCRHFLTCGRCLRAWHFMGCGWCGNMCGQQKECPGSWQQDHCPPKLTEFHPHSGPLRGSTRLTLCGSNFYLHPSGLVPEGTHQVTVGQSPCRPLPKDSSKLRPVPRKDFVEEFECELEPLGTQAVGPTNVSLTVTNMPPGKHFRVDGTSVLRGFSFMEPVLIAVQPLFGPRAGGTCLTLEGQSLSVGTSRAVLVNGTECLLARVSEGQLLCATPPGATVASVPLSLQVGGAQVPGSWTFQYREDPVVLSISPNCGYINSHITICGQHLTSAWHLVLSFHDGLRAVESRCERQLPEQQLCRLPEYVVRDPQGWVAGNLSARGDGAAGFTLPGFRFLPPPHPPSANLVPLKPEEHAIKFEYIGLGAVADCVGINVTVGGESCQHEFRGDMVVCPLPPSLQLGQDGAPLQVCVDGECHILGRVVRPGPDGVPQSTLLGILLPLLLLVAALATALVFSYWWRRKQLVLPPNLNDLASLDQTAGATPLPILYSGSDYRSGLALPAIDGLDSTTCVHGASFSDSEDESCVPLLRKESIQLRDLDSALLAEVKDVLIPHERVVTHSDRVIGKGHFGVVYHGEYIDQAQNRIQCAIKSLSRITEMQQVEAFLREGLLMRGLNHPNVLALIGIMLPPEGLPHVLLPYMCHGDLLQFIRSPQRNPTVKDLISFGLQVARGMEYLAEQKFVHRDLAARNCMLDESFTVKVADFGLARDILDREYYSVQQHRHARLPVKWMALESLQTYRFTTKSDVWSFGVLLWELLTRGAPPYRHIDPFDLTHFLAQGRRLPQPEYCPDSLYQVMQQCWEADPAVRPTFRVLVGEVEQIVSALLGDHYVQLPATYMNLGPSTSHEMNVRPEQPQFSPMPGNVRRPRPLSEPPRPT
Delta-type opioid receptor (Homo sapiens), sequence (P41143 whole entry): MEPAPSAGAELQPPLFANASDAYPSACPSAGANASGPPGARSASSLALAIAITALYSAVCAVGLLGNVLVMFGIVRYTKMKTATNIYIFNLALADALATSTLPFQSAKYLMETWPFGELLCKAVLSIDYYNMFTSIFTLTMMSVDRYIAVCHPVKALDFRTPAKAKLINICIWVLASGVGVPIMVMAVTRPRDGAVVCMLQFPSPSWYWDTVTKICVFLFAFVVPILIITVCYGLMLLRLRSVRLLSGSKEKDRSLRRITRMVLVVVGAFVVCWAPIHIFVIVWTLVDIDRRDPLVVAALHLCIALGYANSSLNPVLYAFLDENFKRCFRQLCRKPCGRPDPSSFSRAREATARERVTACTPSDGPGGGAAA
Serine/threonine-protein kinase MARK1 (Homo sapiens), sequence (Q9P0L2 whole entry, looked up): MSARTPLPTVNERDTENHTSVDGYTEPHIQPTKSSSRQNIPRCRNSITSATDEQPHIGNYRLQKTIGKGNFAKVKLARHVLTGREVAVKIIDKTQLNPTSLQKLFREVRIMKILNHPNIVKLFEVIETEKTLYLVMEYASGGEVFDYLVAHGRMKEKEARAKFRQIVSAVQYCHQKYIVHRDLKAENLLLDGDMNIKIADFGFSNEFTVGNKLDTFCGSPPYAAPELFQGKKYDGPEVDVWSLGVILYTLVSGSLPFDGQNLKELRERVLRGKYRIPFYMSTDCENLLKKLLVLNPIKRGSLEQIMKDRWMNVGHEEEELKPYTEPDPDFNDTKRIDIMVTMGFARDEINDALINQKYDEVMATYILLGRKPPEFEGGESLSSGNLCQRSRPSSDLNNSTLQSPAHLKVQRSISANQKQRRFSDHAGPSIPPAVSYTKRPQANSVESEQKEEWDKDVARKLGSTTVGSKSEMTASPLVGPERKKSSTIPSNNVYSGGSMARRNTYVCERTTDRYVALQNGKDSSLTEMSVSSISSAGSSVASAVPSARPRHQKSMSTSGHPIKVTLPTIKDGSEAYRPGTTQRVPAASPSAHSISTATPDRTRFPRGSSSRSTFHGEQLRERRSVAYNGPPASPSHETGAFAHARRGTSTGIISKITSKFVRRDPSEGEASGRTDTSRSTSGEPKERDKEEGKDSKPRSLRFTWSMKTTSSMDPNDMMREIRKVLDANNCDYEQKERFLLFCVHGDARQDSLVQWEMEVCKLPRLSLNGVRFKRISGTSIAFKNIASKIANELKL
Serine/threonine-protein kinase tousled-like 1 (Homo sapiens), sequence (Q9UKI8 whole entry): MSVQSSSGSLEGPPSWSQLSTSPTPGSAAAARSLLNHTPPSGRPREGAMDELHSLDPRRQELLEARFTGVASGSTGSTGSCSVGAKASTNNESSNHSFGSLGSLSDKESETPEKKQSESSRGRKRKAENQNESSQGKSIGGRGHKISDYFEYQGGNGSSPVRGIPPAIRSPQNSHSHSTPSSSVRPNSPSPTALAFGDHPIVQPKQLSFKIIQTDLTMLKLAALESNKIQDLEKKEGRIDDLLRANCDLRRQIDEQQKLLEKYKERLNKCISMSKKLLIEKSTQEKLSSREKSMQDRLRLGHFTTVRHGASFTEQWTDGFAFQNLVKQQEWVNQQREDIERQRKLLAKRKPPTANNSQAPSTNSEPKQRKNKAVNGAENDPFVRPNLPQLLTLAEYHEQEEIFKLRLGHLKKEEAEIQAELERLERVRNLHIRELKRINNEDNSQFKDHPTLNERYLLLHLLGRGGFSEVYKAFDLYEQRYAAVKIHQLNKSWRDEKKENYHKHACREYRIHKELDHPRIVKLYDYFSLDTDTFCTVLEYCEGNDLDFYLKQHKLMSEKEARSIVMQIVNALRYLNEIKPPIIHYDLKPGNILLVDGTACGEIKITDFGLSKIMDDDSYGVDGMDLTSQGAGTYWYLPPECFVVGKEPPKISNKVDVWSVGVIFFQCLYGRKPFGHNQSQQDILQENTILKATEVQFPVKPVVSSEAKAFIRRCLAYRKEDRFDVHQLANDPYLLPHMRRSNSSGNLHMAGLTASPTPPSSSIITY
Epidermal growth factor receptor (Homo sapiens), sequence (P00533 whole entry): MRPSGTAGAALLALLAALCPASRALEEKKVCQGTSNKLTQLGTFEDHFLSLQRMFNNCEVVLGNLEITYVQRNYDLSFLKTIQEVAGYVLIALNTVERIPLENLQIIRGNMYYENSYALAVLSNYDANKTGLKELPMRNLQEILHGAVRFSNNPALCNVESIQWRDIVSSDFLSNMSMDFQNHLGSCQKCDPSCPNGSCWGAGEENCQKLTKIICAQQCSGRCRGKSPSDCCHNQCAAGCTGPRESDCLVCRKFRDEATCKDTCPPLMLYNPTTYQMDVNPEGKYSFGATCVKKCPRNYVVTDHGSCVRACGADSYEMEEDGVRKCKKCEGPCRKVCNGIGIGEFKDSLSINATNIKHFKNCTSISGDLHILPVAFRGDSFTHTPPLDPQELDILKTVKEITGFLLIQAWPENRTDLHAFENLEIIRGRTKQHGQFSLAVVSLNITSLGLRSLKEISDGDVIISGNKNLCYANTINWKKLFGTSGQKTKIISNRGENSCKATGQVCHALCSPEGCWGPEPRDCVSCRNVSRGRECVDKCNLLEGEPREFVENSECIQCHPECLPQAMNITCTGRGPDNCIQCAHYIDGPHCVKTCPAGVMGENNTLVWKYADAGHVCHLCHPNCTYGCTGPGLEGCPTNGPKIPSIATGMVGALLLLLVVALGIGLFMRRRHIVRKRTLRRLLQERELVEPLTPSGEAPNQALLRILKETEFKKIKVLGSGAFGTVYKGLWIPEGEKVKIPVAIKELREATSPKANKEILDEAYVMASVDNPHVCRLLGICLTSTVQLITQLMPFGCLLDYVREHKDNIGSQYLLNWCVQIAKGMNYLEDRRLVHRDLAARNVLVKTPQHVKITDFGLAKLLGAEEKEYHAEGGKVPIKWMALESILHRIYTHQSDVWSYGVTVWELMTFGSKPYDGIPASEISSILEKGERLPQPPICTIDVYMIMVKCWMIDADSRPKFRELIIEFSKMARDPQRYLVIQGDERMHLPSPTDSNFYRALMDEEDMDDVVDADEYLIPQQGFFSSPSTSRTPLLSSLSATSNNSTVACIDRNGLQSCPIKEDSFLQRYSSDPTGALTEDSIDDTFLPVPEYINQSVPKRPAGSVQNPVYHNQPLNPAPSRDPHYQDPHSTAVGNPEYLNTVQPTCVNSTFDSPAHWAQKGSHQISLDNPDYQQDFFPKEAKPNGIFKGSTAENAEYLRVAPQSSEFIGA
Calcium/calmodulin-dependent protein kinase type II subunit gamma (Homo sapiens), sequence (Q13555 whole entry): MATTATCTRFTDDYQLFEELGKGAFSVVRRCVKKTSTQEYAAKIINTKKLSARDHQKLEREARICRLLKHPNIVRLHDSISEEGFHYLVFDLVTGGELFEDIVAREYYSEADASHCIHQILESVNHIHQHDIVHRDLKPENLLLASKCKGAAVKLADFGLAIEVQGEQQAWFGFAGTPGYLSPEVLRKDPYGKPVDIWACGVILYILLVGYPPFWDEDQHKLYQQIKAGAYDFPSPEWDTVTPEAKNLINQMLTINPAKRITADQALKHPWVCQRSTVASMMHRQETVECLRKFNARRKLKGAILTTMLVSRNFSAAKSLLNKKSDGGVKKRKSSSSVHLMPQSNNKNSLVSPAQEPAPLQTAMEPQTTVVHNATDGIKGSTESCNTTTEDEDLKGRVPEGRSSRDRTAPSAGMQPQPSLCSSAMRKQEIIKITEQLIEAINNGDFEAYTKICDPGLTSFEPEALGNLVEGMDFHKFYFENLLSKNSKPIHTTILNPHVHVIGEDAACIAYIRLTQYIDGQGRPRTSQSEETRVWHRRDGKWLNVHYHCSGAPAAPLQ

`CN(C)CCOc1cc(-c2cn[nH]c2)ccc1NC(=O)C1COc2ccccc2O1` (centres undefined) [SR-3677] was tested, and the inhibition [1] was < 10%, the inhibition [2] was < 10% and the inhibition [3] was 1%. For the same compound, the inhibition [4] was < 10%, the inhibition [5] was < 10% and the inhibition [6] was -4%. For the same compound, the inhibition [7] was < 10%, the inhibition [8] was < 10% and the inhibition [9] was < 10%. The inhibition [10] was < 10%, the inhibition [11] was < 10% and the inhibition [12] was < 10%. The inhibition [13] was < 10%, the inhibition [14] was < 10% and the inhibition [15] was < 10%. The inhibition [16] was < 10%, the inhibition [17] was -9% and the inhibition [18] was < 10%. The inhibition [19] was < 10%, the inhibition [20] was < 10% and the inhibition [21] was < 10%. The inhibition [22] was < 10%, the inhibition [23] was < 10% and the inhibition [24] was < 10%. The inhibition [25] was < 10%, the inhibition [26] was < 10% and the inhibition [27] was < 10%. For the same compound, the inhibition [28] was < 10%, the inhibition [29] was < 10% and the inhibition [30] was < 10%. The inhibition [31] was < 10%, the inhibition [32] was < 10% and the inhibition [33] was < 10%. The inhibition [34] was < 10%, the inhibition [35] was < 10% and the inhibition [36] was < 10%. The inhibition [37] was < 10%, the inhibition [38] was < 10% and the inhibition [39] was < 10%. The inhibition [40] was < 10%, the inhibition [41] was 53% and the inhibition [42] was < 10%. For the same compound, the inhibition [43] was < 10% and the inhibition [44] was -10%.

— ChEMBL document CHEMBL1142492 (J Med Chem, 2008)
